ChEMBL document CHEMBL3745596, “Chlorophenoxy aminoalkyl derivatives as histamine H(3)R ligands and antiseizure agents” (Bioorg Med Chem, 2016)
Active and inactive are the calls of the source.

What was measured:
[1] = system: Mus musculus; test: Neurotoxicity in CF1 albino mouse at 30 mg/kg, ip after 0.5 hrs by rotarod test; assay type: toxicity, organism-based; conditions: in vivo
How it was run: (§1)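 Rotarod neurotoxicity in male albino CF-1 mice dosed ip with compound suspended in 0.5% methylcellulose. Animal placed on a 1 inch diameter knurled plastic rod rotating at 6 rpm. Neurotoxicity scored when the animal falls off three times within 1 min. Readout is number of animals toxic/number tested at the stated time after dosing. TD50 with 95% confidence interval from the quantitative study.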

[2] = system: Mus musculus; test: Neurotoxicity in CF1 albino mouse assessed as unable to grasp rotarod, death and loss of righting reflux at 100 mg/kg, ip after 0.5 hrs by rotarod test; assay type: toxicity, organism-based; conditions: in vivo
How it was run: (§2)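 Male albino CF-1 mice dosed ip with compound suspended in 0.5% methylcellulose, then placed on a 1-inch knurled plastic rod turning at 6 rpm. A fall three times within 1 min counted as neurotoxicity. Observations were made at 0.5 h and 4 h after dosing. Result given as animals showing toxicity per animals tested, with the kind of toxicity recorded.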

[3] = biological target: Histamine H3 receptor (Homo sapiens, UniProt Q9Y5N1); test: Displacement of [3H]-Nalpha-methylhistamine from human recombinant histamine H3 receptor expressed in HEK293 cells after 90 mins; assay type: cell-based
[4] = system: Mus musculus; test: Neurotoxicity in CF1 albino mouse at 30 mg/kg, ip after 4 hrs by rotarod test; assay type: toxicity, organism-based; conditions: in vivo; how it was run: as §1
[5] = system: Mus musculus; test: Anticonvulsant activity in CF1 albino mouse assessed as protection against subcutaneous pentetrazole-induced seizure at 100 mg/kg, ip after 0.5 hrs; assay type: functional, organism-based
How it was run: (§3)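 Male CF-1 mice, ip in 0.5% methylcellulose; pentetrazole at CD97 (85 mg/kg) injected subcutaneously in a loose fold of neck skin. Observed 30 min; absence of even a threshold seizure (single clonic spasm lasting at least 5 s) counted as protection. Scored protected/tested, or ED50.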

[6] = system: Mus musculus; test: Anticonvulsant activity in CF1 albino mouse assessed as protection against subcutaneous pentetrazole-induced seizure at 30 mg/kg, ip after 0.5 hrs; assay type: functional, organism-based; how it was run: as §3
[7] = system: Mus musculus; test: Anticonvulsant activity in CF1 albino mouse assessed as protection against maximal electroshock-induced seizure at 100 mg/kg, ip after 4 hrs; assay type: functional, organism-based
How it was run: (§4)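 Male CF-1 mice dosed ip as suspension in 0.5% methylcellulose. Corneal electrodes deliver 60 Hz alternating current, 50 mA for […], after a drop of 0.5% tetracaine HCl in 0.9% NaCl per eye. Protection means abolition of hindlimb tonic extension; scored as protected/tested, or ED50 with 95% confidence interval.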

[8] = system: Mus musculus; test: Anticonvulsant activity in CF1 albino mouse assessed as protection against maximal electroshock-induced seizure at 30 mg/kg, ip after 4 hrs; assay type: functional, organism-based; how it was run: as §4
[9] = system: Mus musculus; test: Neurotoxicity in CF1 albino mouse assessed as death at 300 mg/kg, ip after 0.5 hrs by rotarod test; assay type: toxicity, organism-based; conditions: in vivo; how it was run: as §2
[10] = system: Mus musculus; test: Anticonvulsant activity in CF1 albino mouse assessed as protection against maximal electroshock-induced seizure at 3 mg/kg, ip after 0.5 hrs; assay type: functional, organism-based; how it was run: as §4
[11] = system: Mus musculus; test: Anticonvulsant activity in CF1 albino mouse assessed as protection against maximal electroshock-induced seizure at 10 mg/kg, ip after 0.5 hrs; assay type: functional, organism-based; how it was run: as §4
[12] = system: Mus musculus; test: Neurotoxicity in CF1 albino mouse at 300 mg/kg, ip after 4 hrs by rotarod test; assay type: toxicity, organism-based; conditions: in vivo; how it was run: as §1
[13] = system: Mus musculus; test: Anticonvulsant activity in CF1 albino mouse assessed as protection against maximal electroshock-induced seizure at 30 mg/kg, ip after 0.5 hrs; assay type: functional, organism-based; how it was run: as §4
[14] = system: Mus musculus; test: Anticonvulsant activity in CF1 albino mouse assessed as protection against subcutaneous pentetrazole-induced seizure at 30 mg/kg, ip after 4 hrs; assay type: functional, organism-based; how it was run: as §3
[15] = system: Mus musculus; test: Neurotoxicity in CF1 albino mouse at 100 mg/kg, ip after 4 hrs by rotarod test; assay type: toxicity, organism-based; conditions: in vivo; how it was run: as §1
[16] = system: Mus musculus; test: Anticonvulsant activity in CF1 albino mouse assessed as protection against subcutaneous pentetrazole-induced seizure at 100 mg/kg, ip after 4 hrs; assay type: functional, organism-based; how it was run: as §3
[17] = system: Mus musculus; test: Neurotoxicity in CF1 albino mouse at 3 mg/kg, ip after 0.5 hrs by rotarod test; assay type: toxicity, organism-based; conditions: in vivo; how it was run: as §1
[18] = system: Mus musculus; test: Neurotoxicity in CF1 albino mouse at 10 mg/kg, ip after 0.5 hrs by rotarod test; assay type: toxicity, organism-based; conditions: in vivo
How it was run: (§5)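 Rotarod neurotoxicity in male CF-1 mice dosed ip as 0.5% methylcellulose suspension: mouse placed on 1 inch knurled rod rotating at 6 rpm; toxicity when the animal falls off three times within 1 min, with other signs noted. Scored as toxic/tested at 0.5 h and 4 h.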

[19] = system: Mus musculus; test: Neurotoxicity in CF1 albino mouse assessed as vocalization at 30 mg/kg, ip after 0.5 hrs by rotarod test; assay type: toxicity, organism-based; conditions: in vivo; how it was run: as §5
[20] = system: Mus musculus; test: Neurotoxicity in CF1 albino mouse assessed as death at 100 mg/kg, ip after 0.5 hrs by rotarod test; assay type: toxicity, organism-based; conditions: in vivo; how it was run: as §2
[21] = system: Mus musculus; test: Neurotoxicity in CF1 albino mouse assessed as death at 300 mg/kg, ip after 4 hrs by rotarod test; assay type: toxicity, organism-based; conditions: in vivo; how it was run: as §2
[22] = system: Rattus norvegicus; test: Anticonvulsant activity in Sprague-Dawley rat assessed as protection against pilocarpine-induced convulsive status epilepticus at 65 mg/kg, ip; assay type: functional, organism-based
How it was run: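 Male Sprague Dawley rats (150–180 g) dosed ip, pilocarpine 50 mg/kg ip given; compound dosed immediately at first behavioral Stage 3 seizure or 30 min later. Number protected from Racine Stage 3 or greater seizures recorded.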

[23] = system: Mus musculus; test: Anticonvulsant activity in CF1 albino mouse assessed as protection against maximal electroshock-induced seizure at 100 mg/kg, ip after 0.5 hrs; assay type: functional, organism-based; how it was run: as §4

Histamine H3 receptor, sequence (Q9Y5N1 whole entry): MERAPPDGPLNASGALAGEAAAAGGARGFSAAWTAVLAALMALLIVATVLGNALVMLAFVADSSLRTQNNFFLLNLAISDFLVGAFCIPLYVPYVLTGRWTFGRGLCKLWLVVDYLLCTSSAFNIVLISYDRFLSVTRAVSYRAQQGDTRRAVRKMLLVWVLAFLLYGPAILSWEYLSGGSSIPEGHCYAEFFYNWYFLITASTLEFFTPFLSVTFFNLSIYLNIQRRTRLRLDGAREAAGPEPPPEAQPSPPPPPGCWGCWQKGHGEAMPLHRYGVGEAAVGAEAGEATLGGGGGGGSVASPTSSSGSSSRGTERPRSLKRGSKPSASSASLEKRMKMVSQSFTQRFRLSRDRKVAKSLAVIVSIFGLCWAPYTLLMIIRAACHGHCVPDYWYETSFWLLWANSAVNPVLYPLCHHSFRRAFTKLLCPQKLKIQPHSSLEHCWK

With `Clc1ccc(OCCCCCN2CCCCCC2)cc1.O=C(O)C(=O)O` the Activity [1] was “Non-toxic”, the Activity [2] was “Toxic” and the Ki [3] was 0.371 µM. The Activity [4] was “Non-toxic”, the Activity [5] was “inactive” and the Activity [6] was “inactive”. For the same compound, the Activity [7] was “Active”, the Activity [8] was “inactive” and the Activity [9] was “Toxic”. The Activity [10] was “inactive”, the Activity [11] was “inactive” and the Activity [12] was “Non-toxic”. For the same compound, the Activity [13] was “Active”, the Activity [14] was “inactive” and the Activity [15] was “Non-toxic”. The Activity [16] was “inactive”, the Activity [17] was “Non-toxic” and the Activity [18] was “Non-toxic”.

With `CC1CCN(CCCCCOc2ccc(Cl)cc2)CC1.O=C(O)C(=O)O` the Ki [3] was 0.8 µM, the Activity [4] was “Non-toxic” and the Activity [6] was “inactive”. For the same compound, the Activity [8] was “Active”, the Activity [9] was “Toxic” and the Activity [10] was “inactive”. For the same compound, the Activity [11] was “inactive”, the Activity [12] was “Non-toxic” and the Activity [19] was “Toxic”. The Activity [13] was “Active”, the Activity [20] was “Toxic” and the Activity [14] was “inactive”. The Activity [15] was “Non-toxic”, the Activity [17] was “Non-toxic” and the Activity [18] was “Non-toxic”.

`Clc1cccc(OCCCCCCCN2CCCCC2)c1.O=C(O)C(=O)O` was tested, and the Activity [1] was “Non-toxic”, the Ki [3] was 0.333 µM and the Activity [4] was “Non-toxic”. The Activity [21] was “Non-toxic”, the Activity [5] was “inactive” and the Activity [6] was “inactive”. For the same compound, the Activity [7] was “inactive”, the Activity [8] was “inactive” and the Activity [9] was “Toxic”. The Activity [22] was “Active”, the Activity [23] was “inactive” and the Activity [13] was “inactive”. For the same compound, the Activity [14] was “inactive”, the Activity [15] was “Non-toxic” and the Activity [16] was “inactive”.
